Results: ChEMBL document CHEMBL1933023, “Novel immunomodulators based on an oxazolin-2-one-4-carboxamide scaffold” (Bioorg Med Chem Lett, 2012)

How the values were obtained:
[1] = target: T1, Sphingosine 1-phosphate receptor 4 (Homo sapiens, UniProt O95977); experiment: Agonist activity at human S1P4 expressed in CHO cells after 60 mins by [35S]GTPgammaS binding assay; assay type: functional, cell-based
T1 sequence (O95977 whole entry): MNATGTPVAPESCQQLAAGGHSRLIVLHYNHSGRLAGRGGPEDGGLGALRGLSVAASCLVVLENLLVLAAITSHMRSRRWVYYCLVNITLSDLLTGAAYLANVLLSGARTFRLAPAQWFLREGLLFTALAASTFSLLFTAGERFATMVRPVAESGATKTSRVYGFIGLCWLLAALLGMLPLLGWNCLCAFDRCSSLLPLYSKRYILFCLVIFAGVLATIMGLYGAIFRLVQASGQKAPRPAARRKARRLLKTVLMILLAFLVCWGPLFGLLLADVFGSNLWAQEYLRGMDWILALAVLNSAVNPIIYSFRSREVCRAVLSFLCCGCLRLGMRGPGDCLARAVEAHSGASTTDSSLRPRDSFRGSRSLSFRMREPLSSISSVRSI

Mus musculus [2] = experiment: Immunosuppressant activity in Balb/C mouse assessed as decrease in circulating CD3+ T cells at 3 mg/kg, po measured after 30 mins by flow cytometric analysis; assay type: functional, T-cell; parameters: scale not given: the % may be the effect or the level left
Summary of the method: (§1)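 Oral dosing of BALB/C mice at 0.1, 0.3, 1, 3 or 10 mg/kg. Peripheral blood CD3+ T cells were counted, and the result is expressed as percent decrease of CD3+ cells.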

Mus musculus [3] = experiment: Immunosuppressant activity in Balb/C mouse assessed as decrease in circulating CD3+ T cells at 10 mg/kg, po measured after 30 mins by flow cytometric analysis; assay type: functional, T-cell; parameters: scale not given: the % may be the effect or the level left; summary of the method: as §1
[4] = target: T2, Sphingosine 1-phosphate receptor 1 (Homo sapiens, UniProt P21453); settings: UOS2, 10 uM
Mus musculus [5] = experiment: Immunosuppressant activity in Balb/C mouse assessed as decrease in circulating CD3+ T cells at 1 mg/kg, po measured after 30 mins by flow cytometric analysis; assay type: functional, T-cell; parameters: scale not given: the % may be the effect or the level left; summary of the method: as §1
Mus musculus [6] = experiment: Immunosuppressant activity in Balb/C mouse assessed as decrease in circulating CD3+ T cells at 0.3 mg/kg, po measured after 30 mins by flow cytometric analysis; assay type: functional, T-cell; parameters: scale not given: the % may be the effect or the level left; summary of the method: as §1
[7] = target: T2, Sphingosine 1-phosphate receptor 1; settings: UOS2, 3 uM
[8] = Cytotoxicity against HLF cells; assay type: cell-based; settings: human, read-out: TC50 (the source's name)
Summary of the method: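 Cytotoxicity was determined by the MTT method in HLF cells; TC50 values reported in μM.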

Mus musculus [9] = experiment: Immunosuppressant activity in Balb/C mouse assessed as decrease in circulating CD3+ T cells at 0.1 mg/kg, po measured after 30 mins by flow cytometric analysis; assay type: functional, T-cell; parameters: scale not given: the % may be the effect or the level left; summary of the method: as §1
[10] = target: T2, Sphingosine 1-phosphate receptor 1; experiment: Agonist activity at EGFP-tagged S1P1 receptor expressed in human […] cells assessed as receptor internalization in endosomes after 60 mins; assay type: functional, cell-based
Summary of the method: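 S1P1 Redistribution assay measuring agonist activity; EC50 values reported in μM.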

S1P1 receptor = experiment: Therapeutic index, ratio of TC50 for HLF cells to EC50 for S1P1 receptor; assay type: cell-based; settings: human, read-out: TI
[11] = Ratio of TC50 for compound to FTY720 for HLF cells; assay type: ADME, cell-based; settings: human
Mus musculus [12] = experiment: Immunosuppressant activity in po dosed Balb/C mouse assessed as decrease in circulating CD3+ T cells measured after 30 mins by flow cytometric analysis; assay type: functional, organism-based; settings: T-cell; summary of the method: as §1

T2 sequence (P21453 whole entry): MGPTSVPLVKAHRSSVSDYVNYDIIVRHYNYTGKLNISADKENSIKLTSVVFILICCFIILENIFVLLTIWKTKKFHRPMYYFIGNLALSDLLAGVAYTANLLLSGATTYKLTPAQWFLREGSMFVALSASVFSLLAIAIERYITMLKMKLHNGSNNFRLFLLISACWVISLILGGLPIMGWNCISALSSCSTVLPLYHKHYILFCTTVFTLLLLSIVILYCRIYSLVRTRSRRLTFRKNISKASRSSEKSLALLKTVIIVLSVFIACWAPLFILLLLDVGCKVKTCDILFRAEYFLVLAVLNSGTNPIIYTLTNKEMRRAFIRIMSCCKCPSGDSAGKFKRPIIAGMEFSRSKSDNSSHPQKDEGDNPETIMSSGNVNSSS

Row | Structure (SMILES) | EC50 ([10]; read-out: EC50) [µM] | CC50 [8] [µM] | selectivity ratio (S1P1 receptor) | selectivity ratio [11] | further results
1 | CCCCCCCCc1ccc(CC[C@](N)(CO)COP(=O)(O)O)cc1 [FTY720-P] |  |  |  |  | IC50 [1]: 0.0022 µM
2 | CCCCCCCCc1ccc(CCC(N)(CO)CO)cc1.Cl [FINGOLIMOD HYDROCHLORIDE] |  | 3.15 |  |  | Activity (Mus musculus [2]): 80.7%; Activity (Mus musculus [3]): 86.6%; Emax [4]: 54%; Activity (Mus musculus [5]): 79%; Activity (Mus musculus [6]): 47.2%; Emax [7]: 37%; Activity (Mus musculus [9]): 9.7%
3 | CC(C)(C)c1ccc(COc2ccc(CCC3(C(N)=O)COC(=O)N3)cc2)cc1 (stereo unspecified) | 2.72 | 25.4 | 9.35 | 8 | 
4 | CCCCCCCCOc1ccc(CCC2(C(N)=O)COC(=O)N2)cc1 (stereo unspecified) | 2.84 | 121 | 42.6 |  | Activity (Mus musculus [2]): 53%; Activity (Mus musculus [3]): 84.3%; Activity (Mus musculus [5]): 20%; Activity (Mus musculus [6]): 1.7%; Activity (Mus musculus [12]): Dose-dependent effect
5 | Cc1ccccc1COc1ccc(CCC2(C(N)=O)COC(=O)N2)cc1 (stereo unspecified) |  |  |  |  | EC50 ([10]; uos2): Not Active

Second part, led by results:

Row | EC50 ([10]; read-out: EC50) [µM] | Structure (SMILES) | CC50 [8] [µM] | selectivity ratio (S1P1 receptor) | selectivity ratio [11] | further results
6 | > 100 | NC(=O)C1(CCc2ccc(OCc3ccccc3Cl)cc2)COC(=O)N1 (stereo unspecified) |  |  |  | 
7 | 3.63 | NC(=O)C1(CCc2ccc(OCCCc3ccccc3)cc2)COC(=O)N1 (stereo unspecified) | 26.4 | 7.28 | 8 | 
8 | 1.1 | NC(=O)C1(CCc2ccc(OCc3ccc(Cl)cc3)cc2)COC(=O)N1 (stereo unspecified) | 27.9 | 25.4 | 8 | 
